Results: ChEMBL document CHEMBL2034858, “An efficient one-pot synthesis, structure, antimicrobial and antioxidant investigations of some novel quinolyldibenzo[b,e][1,4]diazepinones” (2012)
≈ marks a conversion by molar mass, not a printed value.

Tests used:
Candida albicans = assay: Antifungal activity against Candida albicans MTCC 227 after 48 hrs by micro-broth dilution method; assay type: functional
Aspergillus fumigatus = assay: Antifungal activity against Aspergillus fumigatus MTCC 3008 after 48 hrs by micro-broth dilution method; assay type: functional
Escherichia coli = assay: Antibacterial activity against Escherichia coli MTCC 443 after 24 hrs by micro-broth dilution method; assay type: functional; settings: MTCC 443, 24 h
[1] = Antioxidant activity assessed as ascorbic acid equivalent/100g at 200 ug/mL by FRAP assay; assay type: functional
Clostridium tetani = assay: Antibacterial activity against Clostridium tetani MTCC 449 after 24 hrs by micro-broth dilution method; assay type: functional; settings: MTCC 449, 24 h
Streptococcus pneumoniae = assay: Antibacterial activity against Streptococcus pneumoniae MTCC 1936 after 24 hrs by micro-broth dilution method; assay type: functional; settings: MTCC 1936, 24 h
Bacillus subtilis = assay: Antibacterial activity against Bacillus subtilis MTCC 441 after 24 hrs by micro-broth dilution method; assay type: functional; settings: MTCC 441, 24 h
[2] = system: Mycobacterium tuberculosis; assay: Antitubercular activity against Mycobacterium tuberculosis H37Rv at 250 ug/mL; assay type: functional; settings: read-out: GI
Summary of the method: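 M. tuberculosis H37Rv tested on conventional L.J. (Löwenstein–Jensen) medium; activity read as percent growth inhibition.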

Salmonella typhi = assay: Antibacterial activity against Salmonella typhi MTCC 98 after 24 hrs by micro-broth dilution method; assay type: functional, Salmonella enterica subsp. enterica serovar Typhi; settings: Salmonella enterica, MTCC 98, 24 h
Vibrio cholerae = assay: Antibacterial activity against Vibrio cholerae MTCC 3906 after 24 hrs by micro-broth dilution method; assay type: functional; settings: MTCC 3906, 24 h
[3] = system: Mycobacterium tuberculosis; assay: Antitubercular activity against Mycobacterium tuberculosis H37Rv at > 256 ug/mL; assay type: functional

Compound	MIC (Candida albicans) [µg/mL]	MIC (Aspergillus fumigatus) [µg/mL]	MIC (Candida albicans; MTCC 227, 48 h) [µg/mL]	MIC (Aspergillus fumigatus; MTCC 3008, 48 h) [µg/mL]	MIC (Escherichia coli) [µg/mL]	Activity [1] [mmol]	MIC (Clostridium tetani) [µg/mL]	MIC (Streptococcus pneumoniae) [µg/mL]	MIC (Bacillus subtilis) [µg/mL]	inhibition of growth at 250 µg/mL [2] [%]	MIC (Salmonella typhi) [µg/mL]	MIC (Vibrio cholerae) [µg/mL]	growth inhibition (GI) [3] [%]
NYSTATIN	100	100											
COC1=CC(=O)C[C@@H](C)[C@]12Oc1c(Cl)c(OC)cc(OC)c1C2=O [GRISEOFULVIN]			500 (≈ 1420 µM)	100 (≈ 283 µM)									
C=CCn1c(=O)c(C2Nc3ccccc3NC3=C2C(=O)CCC3)cc2ccc(Cl)cc21 (centres undefined)			> 250	> 250	100 (≈ 232 µM)	490	250 (≈ 579 µM)	250 (≈ 579 µM)	250 (≈ 579 µM)	< 50	250 (≈ 579 µM)	250 (≈ 579 µM)	
C=CCn1c(=O)c(C2Nc3ccccc3NC3=C2C(=O)CC(C)(C)C3)cc2ccc(C)cc21 (centres undefined)			> 250	> 250	250 (≈ 569 µM)	270	250 (≈ 569 µM)	> 250	250 (≈ 569 µM)	91	250 (≈ 569 µM)	> 250	
O=C(O)c1cn(C2CC2)c2cc(N3CCNCC3)c(F)cc2c1=O [CIPROFLOXACIN]					25 (≈ 75.4 µM)			50 (≈ 151 µM)			25 (≈ 75.4 µM)	25 (≈ 75.4 µM)	
C=CCn1c(=O)c(C2Nc3ccccc3NC3=C2C(=O)CCC3)cc2ccc(C)cc21 (centres undefined)			> 250	250 (≈ 608 µM)	62.5 (≈ 152 µM)	499	500 (≈ 1220 µM)	> 250	200 (≈ 486 µM)	75	100 (≈ 243 µM)	100 (≈ 243 µM)	
CCn1cc(C(=O)O)c(=O)c2cc(F)c(N3CCNCC3)cc21 [NORFLOXACIN]					10 (≈ 31.3 µM)		50 (≈ 157 µM)	10 (≈ 31.3 µM)	100 (≈ 313 µM)		10 (≈ 31.3 µM)	10 (≈ 31.3 µM)	
C=CCN1c2ccccc2NC2=C(C(=O)CCC2)C1c1cc2ccccc2n(CC=C)c1=O (centres undefined)			> 250	250 (≈ 571 µM)	> 250	389	200 (≈ 457 µM)	100 (≈ 229 µM)	100 (≈ 229 µM)	51	250 (≈ 571 µM)	100 (≈ 229 µM)	
C=CCN1c2ccccc2NC2=C(C(=O)CCC2)C1c1cc2ccc(C)cc2n(CC=C)c1=O (centres undefined)			250 (≈ 554 µM)	> 250	> 250	382	500 (≈ 1110 µM)	> 250	250 (≈ 554 µM)	64	200 (≈ 443 µM)	100 (≈ 221 µM)	
C=CCn1c(=O)c(C2Nc3ccccc3NC3=C2C(=O)CCC3)cc2cc(C)ccc21 (centres undefined)			> 250	> 250	250 (≈ 608 µM)	499	100 (≈ 243 µM)	> 250	250 (≈ 608 µM)	58	250 (≈ 608 µM)	500 (≈ 1220 µM)	
Cc1ncc([N+](=O)[O-])n1CCO [METRONIDAZOLE]													99
C=CCN1c2ccccc2NC2=C(C(=O)CCC2)C1c1cc2ccc(Cl)cc2n(CC=C)c1=O (centres undefined)			> 250	> 250	62.5 (≈ 132 µM)	361	500 (≈ 1060 µM)	> 250	250 (≈ 530 µM)	76	200 (≈ 424 µM)	250 (≈ 530 µM)	
OC(Cn1cncn1)(Cn1cncn1)c1ccc(F)cc1F [FLUCONAZOLE]													99
C=CCn1c(=O)c(C2Nc3ccccc3NC3=C2C(=O)CC(C)(C)C3)cc2ccc(Cl)cc21 (centres undefined)			> 250	> 250	250 (≈ 544 µM)	328	250 (≈ 544 µM)	> 250	250 (≈ 544 µM)	62	100 (≈ 217 µM)	> 250	
C=CCn1c(=O)c(C2Nc3ccccc3NC3=C2C(=O)CC(C)(C)C3)cc2cc(C)ccc21 (centres undefined)			> 250	250 (≈ 569 µM)	> 250	462	500 (≈ 1140 µM)	250 (≈ 569 µM)	200 (≈ 455 µM)	96	250 (≈ 569 µM)	250 (≈ 569 µM)	
C=CCN1c2ccccc2NC2=C(C(=O)CCC2)C1c1cc2cc(C)ccc2n(CC=C)c1=O (centres undefined)			> 250	250 (≈ 554 µM)	250 (≈ 554 µM)	499	250 (≈ 554 µM)	> 250	200 (≈ 443 µM)	< 50	250 (≈ 554 µM)	250 (≈ 554 µM)	
C=CCn1c(=O)c(C2Nc3ccccc3NC3=C2C(=O)CC(C)(C)C3)cc2ccccc21 (centres undefined)			> 250	> 250	200 (≈ 470 µM)	324	200 (≈ 470 µM)	> 250	> 250	< 50	> 250	> 250	
C=CCN1c2ccccc2NC2=C(C(=O)CC(C)(C)C2)C1c1cc2ccc(Cl)cc2n(CC=C)c1=O (centres undefined)			> 250	> 250	> 250	401	500 (≈ 1000 µM)	> 250	> 250	< 50	> 250	500 (≈ 1000 µM)	
C=CCn1c(=O)c(C2Nc3ccccc3NC3=C2C(=O)CCC3)cc2ccccc21 (centres undefined)			> 250	> 250	200 (≈ 503 µM)	347	250 (≈ 629 µM)	200 (≈ 503 µM)	250 (≈ 629 µM)	< 50	250 (≈ 629 µM)	200 (≈ 503 µM)	
C=CCN1c2ccccc2NC2=C(C(=O)CC(C)(C)C2)C1c1cc2cc(C)ccc2n(CC=C)c1=O (centres undefined)			> 250	250 (≈ 521 µM)	100 (≈ 208 µM)	292	250 (≈ 521 µM)	250 (≈ 521 µM)	> 250	< 50	200 (≈ 417 µM)	> 250	
C=CCN1c2ccccc2NC2=C(C(=O)CC(C)(C)C2)C1c1cc2ccccc2n(CC=C)c1=O (centres undefined)			250 (≈ 537 µM)	> 250	250 (≈ 537 µM)	266	500 (≈ 1070 µM)	> 250	> 250	< 50	> 250	> 250	
CC1(C)S[C@@H]2[C@H](NC(=O)[C@H](N)c3ccccc3)C(=O)N2[C@H]1C(=O)O [AMPICILLIN]					100 (≈ 286 µM)		250 (≈ 715 µM)	100 (≈ 286 µM)	250 (≈ 715 µM)		100 (≈ 286 µM)	100 (≈ 286 µM)	
O=C(N[C@H](CO)[C@H](O)c1ccc([N+](=O)[O-])cc1)C(Cl)Cl [CHLORAMPHENICOL]					50 (≈ 155 µM)		50 (≈ 155 µM)	50 (≈ 155 µM)	50 (≈ 155 µM)		50 (≈ 155 µM)	50 (≈ 155 µM)	
Clc1ccc(COC(Cn2ccnc2)c2ccc(Cl)cc2Cl)c(Cl)c1 (centres undefined) [MICONAZOLE]													99
C=CCN1c2ccccc2NC2=C(C(=O)CC(C)(C)C2)C1c1cc2ccc(C)cc2n(CC=C)c1=O (centres undefined)			> 250	> 250	200 (≈ 417 µM)	358	250 (≈ 521 µM)	250 (≈ 521 µM)	250 (≈ 521 µM)	67	250 (≈ 521 µM)	> 250	
